ChEMBL document CHEMBL1142589, “Steroidal alkaloids from the bulbs of Fritillaria puqiensis” (2005)
The source made the active and inactive calls. The rule behind the calls is not given here.

Key:
A549 [1] = assay: Antitumor activity against human A549 cells at 1 uM by MTT assay; type: functional, cell-based
In short: (§1)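 MTT growth-inhibition assay on human A549, BGC-823, SMMC-7721 and HL-60 cancer cells. Each compound was tested at 1×10^-7, 1×10^-6 and 1×10^-5 mol/L. Percent inhibition was calculated relative to untreated cells.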

A549 [2] = assay: Antitumor activity against human A549 cells at 0.1 uM by MTT assay; type: functional, cell-based; in short: as §1
SMMC-7721 [3] = assay: Antitumor activity against human SMMC7721 cells at 0.1 uM by MTT assay; type: functional, cell-based; in short: as §1
HL-60 [4] = assay: Antitumor activity against human HL-60 cells at 1 uM by MTT assay; type: functional, cell-based; in short: as §1
Mus musculus [5] = assay: Antitussive activity in ammonia liquor-induced mouse assessed as number of cough times at 5 mg/kg, po daily for 3 consecutive days administered before ammonia liquor induction measured for 3 mins; type: functional
In short: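 Mice were dosed in 0.5% sodium carboxymethyl cellulose vehicle (0.2 mL/mouse). On day 3, 2 h after dosing, they were placed in a glass chamber and exposed for 5 s to 28% NH₄OH aerosol, nebulized with compressed air at about 400 mmHg. Coughs were counted over 3 min from spray start. Codeine 10 mg/kg was the positive control and vehicle the negative control. n = 10, mean ± SD.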

HL-60 [6] = assay: Antitumor activity against human HL-60 cells at 10 uM by MTT assay; type: functional
In short: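 HL-60 cells were tested by MTT assay at 1×10^-7, 1×10^-6 and 1×10^-5 mol/L of each compound. Percent growth inhibition was calculated relative to untreated cells.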

BGC-823 [7] = assay: Antitumor activity against human BGC-823 cells at 0.1 uM by MTT assay; type: functional, cell-based; in short: as §1
Mus musculus [8] = assay: Antitussive activity in ammonia liquor-induced mouse assessed as number of cough times at 10 mg/kg, po daily for 3 consecutive days administered before ammonia liquor induction measured for 3 mins; type: functional
In short: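 Mice were dosed for three days, with vehicle 0.5% sodium carboxymethyl cellulose at 0.2 mL/mouse; codeine 10 mg/kg served as positive control. On day 3, 2 h post-dose, each mouse was placed in a glass chamber and exposed for 5 s to 28% NH4OH aerosol nebulised by compressed air at about 400 mmHg. Coughs were counted over 3 min from spray onset; n = 10, mean ± SD.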

BGC-823 [9] = assay: Antitumor activity against human BGC-823 cells at 1 uM by MTT assay; type: functional, cell-based; in short: as §1
SMMC-7721 [10] = assay: Antitumor activity against human SMMC7721 cells at 1 uM by MTT assay; type: functional, cell-based; in short: as §1
HL-60 [11] = assay: Antitumor activity against human HL-60 cells at 0.1 uM by MTT assay; type: functional, cell-based; in short: as §1

| Structure (SMILES) | Activity (A549 [1]) | Activity (A549 [2]) | Activity (SMMC-7721 [3]) | Activity (HL-60 [4]) | Activity (Mus musculus [5]) | Activity (HL-60 [6]) | Activity (BGC-823 [7]) | Activity (Mus musculus [8]) | Activity (BGC-823 [9]) | Activity (SMMC-7721 [10]) | Activity (HL-60 [11]) |
| --- | --- | --- | --- | --- | --- | --- | --- | --- | --- | --- | --- |
| C[C@H]1CC[C@H]([C@@H](C)[C@H]2CC[C@H]3[C@@H]4CC(=O)[C@H]5C[C@@H](O)CC[C@]5(C)[C@H]4CC[C@]23C)NC1 | inactive | inactive | inactive | inactive | 23 | 51% | inactive | 18 | inactive | inactive | inactive |
| CC1=C2C[C@H]3[C@@H](C[C@@H](O)[C@H]4C[C@@H](O)CC[C@@]43C)[C@@H]2CC[C@@H]1[C@@H](C)[C@@H]1[C@H](O)C[C@@H](C)CN1C (relative stereo) [PUQIENINE A] | inactive | inactive | inactive | inactive | 18 |  | inactive | 14 | inactive | inactive | inactive |
| CC1=C2C[C@H]3[C@@H](CC(=O)[C@H]4C[C@@H](O)CC[C@@]43C)[C@@H]2CC[C@@H]1[C@@H](C)[C@@H]1[C@H](O)C[C@@H](C)CN1C (relative stereo) [PUQIENINE B] | inactive | inactive | inactive | inactive | 12 |  | inactive | 10 | inactive | inactive | inactive |
| COc1ccc2c3c1O[C@H]1[C@@H](O)C=C[C@H]4[C@@H](C2)N(C)CC[C@@]341 [CODEINE] |  |  |  |  |  |  |  | 5 |  |  |  |
| C[C@@H]1CC[C@@H]([C@@H](C)[C@@H]2CC[C@H]3[C@@H]4CC(=O)[C@H]5C[C@@H](O)CC[C@]5(C)[C@H]4CC[C@]23C)N(C)C1 [PUQIETINONE] |  |  |  |  | 17 |  |  | 11 |  |  |  |
| C[C@H]1CC[C@H]([C@@H](C)[C@H]2CC[C@H]3[C@@H]4CC(=O)[C@H]5C[C@@H](O[C@@H]6O[C@H](CO)[C@@H](O)[C@H](O)[C@H]6O)CC[C@]5(C)[C@H]4CC[C@]23C)N(C)C1 [PUQIETINONOSIDE] | inactive | inactive | inactive | inactive | 17 |  | inactive | 13 | inactive | inactive | inactive |
